ChEMBL document CHEMBL2163277, “The selectivity of austocystin D arises from cell-line-specific drug activation by cytochrome P450 enzymes” (J Nat Prod, 2011)
Activity calls are given as the source filed them. No cut-off for these calls is given here.

Key:
MCF7 [1] = assay: Selectivity ratio of GI50 for human MCF7 cells over GI50 for human MES-SA cells; assay type: functional
HCT-15 [2] = assay: Growth inhibition of human HCT15 cells at 0.5 to 2 uM after 72 hrs by celltiter-blue viability assay in presence of CYP inhibitor ketoconazole; assay type: functional, cell-based
Outline: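 HCT-15 cells exposed to 0.5, 1 or 2 μM test agent across a ketoconazole dose range, 0.1% DMSO final. Cell-Titer Blue read at 0 and 72 h. Growth normalized to DMSO controls at 0 h and 72 h.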

MCF7 [3] = assay: Growth inhibition of human MCF7 cells after 72 hrs by celltiter-blue viability assay; assay type: functional
Outline: (§1)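 Cells (HUVEC from Lonza, others from ATCC) seeded at 2500–10 000 cells/well 24 h before dosing. 3-fold serial dilutions in DMSO, 0.1% DMSO final. Cell-Titer Blue read at 0 h and 72 h.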

MCF7 [4] = assay: Selectivity ratio of GI50 for human MCF7 cells over GI50 for human MCF10A cells
HCT-15 [5] = assay: Ratio of austocystin D GI50 to verapamil GI50 for MDR1 expressing human HCT15 cells; assay type: functional
[6] = Growth inhibition of HUVEC after 72 hrs by celltiter-blue viability assay; assay type: cell-based; conditions: human; outline: as §1
SW-620 [7] = assay: Induction of DNA damage in human SW620 cells assessed as H2AX phosphorylation after 1 hr by Western blot analysis; assay type: functional, cell-based
Outline: (§2)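 In-cell Western for pSer139 H2AX after 1 h dosing. Cells at 10 000/well plated 24 h ahead, 0.1% DMSO final. Fixed in 4% paraformaldehyde, permeabilized, stained with anti-phospho-H2AX plus IR800CW secondary and DRAQ5. 800/700 nm ratio, duplicate or triplicate wells, normalized to 0.1% DMSO (0%) and 10 μM etoposide (100%).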

A549 = assay: Growth inhibition of human A549 cells after 72 hrs by celltiter-blue viability assay; assay type: functional; conditions: A549, 72 h; outline: as §1
Liver = assay: Induction of DNA damage in human liver microsomes assessed as conversion of supercoiled plasmid DNA to nicked DNA by at 100 nM by agarose gel electrophoresis in presence of NADPH generating system; assay type: functional; conditions: Microsome
Outline: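 Supercoiled pLenti6 plasmid (120 μg/mL) incubated 4 h at 37 °C with compound (100 nM–1 μM, 1% DMSO) plus or minus human liver microsomes (0.25 mg/mL) and NADPH regenerating system (1.5 mM NADP, 12.5 mM G6P, 0.25 U/mL G6PDH, 100 mM phosphate pH 7.5, 5 mM MgCl2). Phenol/chloroform stop, DNA purified, 0.8% agarose gel for nicked versus supercoiled forms.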

HCT-15 [8] = assay: Induction of DNA damage in human HCT15 cells assessed as H2AX phosphorylation after 4 hrs by Western blot analysis presence of CYP inhibitor ketoconazole; assay type: functional, cell-based
Outline: (§3)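 Cells pretreated 1 h with 10 μM ketoconazole, then dosed 4 h. pSer139 H2AX measured by in-cell Western as 800/700 nm ratio (DRAQ5 normalization), scaled to 0.1% DMSO (0%) and 10 μM etoposide (100%). In SW620 cells, test agent at 10 μM with 20 μM camptothecin as comparator.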

[9] = Growth inhibition of human MES-SA cells after 72 hrs by celltiter-blue viability assay; assay type: functional; outline: as §1
MDA-MB-231 = assay: Growth inhibition of human MDA-MB-231 cells after 72 hrs by celltiter-blue viability assay; assay type: functional; conditions: MDA-MB-231, 72 h; outline: as §1
SW-620 [10] = assay: Induction of DNA damage in human SW620 cells assessed as H2AX phosphorylation at 10 uM in presence of CYP inhibitor ketoconazole; assay type: functional, cell-based; outline: as §3
HeLa [11] = assay: Growth inhibition of human HeLa cells after 72 hrs by celltiter-blue viability assay; assay type: functional; outline: as §1
HeLa [12] = assay: Induction of DNA damage in human HeLa cells assessed as H2AX phosphorylation after 1 hr by Western blot analysis; assay type: functional, cell-based; outline: as §2
HCT-15 [13] = assay: Growth inhibition of human HCT15 cells after 72 hrs by celltiter-blue viability assay; assay type: functional; conditions: HCT-15, 72 h; outline: as §1
[14] = Growth inhibition of human MCF10A cells after 72 hrs by celltiter-blue viability assay; assay type: cell-based, MCF-10A; outline: as §1
SW-620 [15] = assay: Growth inhibition of human SW620 cells after 72 hrs by celltiter-blue viability assay; assay type: functional; conditions: SW-620, 72 h; outline: as §1
SR = assay: Growth inhibition of human SR cells after 72 hrs by celltiter-blue viability assay; assay type: functional; outline: as §1
PC-3 = assay: Growth inhibition of human PC3 cells after 72 hrs by celltiter-blue viability assay; assay type: functional; conditions: PC-3, 72 h; outline: as §1
HCT-15 [16] = assay: Induction of DNA damage in human HCT15 cells assessed as H2AX phosphorylation after 1 hr by Western blot analysis; assay type: functional, cell-based; outline: as §2
HCT-15 [17] = assay: Cytotoxicity against MDR1 expressing human HCT15 cells; assay type: functional, cell-based; outline: as §1
[18] = Growth inhibition of human MES-SA/MX2 cells after 72 hrs by celltiter-blue viability assay; assay type: functional; conditions: MX2, 72 h; outline: as §1
[19] = Growth inhibition of human U87 cells after 72 hrs by celltiter-blue viability assay; assay type: functional, U-87MG ATCC; conditions: U-87 MG; outline: as §1
[20] = biological target: ATP-dependent translocase ABCB1 (Homo sapiens, UniProt P08183); assay: Inhibition of MDR1 in human HCT15 cells assessed as calcein-AM efflux at 10 uM by fluorescence assay; assay type: cell-based; conditions: hct-15, 10 µM
HCT-15 [21] = assay: Induction of DNA damage in human HCT15 cells assessed as H2AX phosphorylation after 4 hrs by Western blot analysis; assay type: functional, cell-based
Outline: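 HCT-15 cells at 10 000/well, dosed 4 h at 37 °C, 0.1% DMSO final. In-cell Western with anti-phospho-H2AX (Ser139) and DRAQ5. 800/700 nm ratio normalized to 0.1% DMSO (0%) and 10 μM etoposide (100%). Curve fit by nonlinear regression.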

MCF-10A = assay: Growth inhibition of human MCF10A cells after 72 hrs by celltiter-blue viability assay relative to control; assay type: cell-based
Outline: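 MCF10A seeded at 2500–10 000 cells/well 24 h before dosing. 3-fold serial dilutions, 0.1% DMSO final. Cell-Titer Blue read at 0 and 72 h. Growth normalized to DMSO controls at 0 h (0%) and 72 h (100%). Dose-response fitted by nonlinear regression.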

MCF7 [22] = assay: Induction of DNA damage in human MCF7 cells assessed as H2AX phosphorylation up to 10 uM after 4 hrs by Western blot analysis; assay type: functional, cell-based
Outline: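 In-cell Western: MCF7 at 10 000 cells/well, dosed 24 h later with 3-fold serial dilutions (final DMSO 0.1%); 4 h at 37 °C, paraformaldehyde fixation, anti-phospho-H2AX Ser139 with IR800 secondary, DRAQ5 for normalization (800/700 nm ratio); duplicate or triplicate wells, scaled to 0.1% DMSO (0%) and 10 μM etoposide (100%); nonlinear curve fit.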

MCF7 [23] = assay: Growth inhibition of human MCF7 cells at up to 10 uM after 72 hrs by celltiter-blue viability assay; assay type: functional, cell-based

Chain of ATP-dependent translocase ABCB1 (P08183 whole entry): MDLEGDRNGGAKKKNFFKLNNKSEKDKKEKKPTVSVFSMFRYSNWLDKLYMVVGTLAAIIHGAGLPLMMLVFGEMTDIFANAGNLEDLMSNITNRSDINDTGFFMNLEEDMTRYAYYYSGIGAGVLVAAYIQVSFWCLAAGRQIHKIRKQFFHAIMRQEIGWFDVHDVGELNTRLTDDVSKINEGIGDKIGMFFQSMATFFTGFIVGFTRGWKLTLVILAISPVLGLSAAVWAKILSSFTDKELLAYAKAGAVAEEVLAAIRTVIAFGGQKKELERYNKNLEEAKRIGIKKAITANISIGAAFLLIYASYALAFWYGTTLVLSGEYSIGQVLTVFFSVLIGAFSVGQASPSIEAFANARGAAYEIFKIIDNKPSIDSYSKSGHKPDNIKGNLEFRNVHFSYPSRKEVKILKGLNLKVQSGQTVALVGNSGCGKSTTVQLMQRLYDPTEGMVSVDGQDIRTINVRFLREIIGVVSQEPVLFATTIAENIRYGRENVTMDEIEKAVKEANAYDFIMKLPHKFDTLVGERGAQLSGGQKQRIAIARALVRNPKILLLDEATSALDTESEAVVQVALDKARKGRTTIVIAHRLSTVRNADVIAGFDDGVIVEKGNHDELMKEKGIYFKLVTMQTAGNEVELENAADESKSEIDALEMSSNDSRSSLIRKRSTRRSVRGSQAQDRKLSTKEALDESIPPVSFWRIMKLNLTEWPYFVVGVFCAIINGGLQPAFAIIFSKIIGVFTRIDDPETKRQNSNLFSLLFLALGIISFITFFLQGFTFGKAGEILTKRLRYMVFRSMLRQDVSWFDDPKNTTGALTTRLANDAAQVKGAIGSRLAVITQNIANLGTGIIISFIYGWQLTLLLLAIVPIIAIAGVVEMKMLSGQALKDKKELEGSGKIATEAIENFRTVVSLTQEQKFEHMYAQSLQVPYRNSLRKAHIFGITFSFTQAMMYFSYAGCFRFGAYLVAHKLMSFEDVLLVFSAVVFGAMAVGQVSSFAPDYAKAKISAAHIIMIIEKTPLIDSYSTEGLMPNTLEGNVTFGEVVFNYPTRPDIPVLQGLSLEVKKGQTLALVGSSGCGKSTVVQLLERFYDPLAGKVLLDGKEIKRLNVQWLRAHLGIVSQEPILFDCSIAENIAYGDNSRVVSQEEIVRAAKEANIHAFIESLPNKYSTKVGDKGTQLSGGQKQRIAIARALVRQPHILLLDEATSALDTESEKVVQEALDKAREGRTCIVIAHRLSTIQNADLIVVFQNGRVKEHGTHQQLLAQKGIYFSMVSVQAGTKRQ

With `CC(C)(O)CCc1ccc(O)c2c(=O)c3c(O)c4c(cc3oc12)O[C@H]1OC=C[C@@]41O` [AUSTOCYSTIN D] the RatioGI50 (MCF7 [1]) was over 10000, the “growth inhibition (GI)” value (HCT-15 [2]) was “inactive” and the GI50 (MCF7 [3]; MCF7, 72 h) was under 0.001 µM. The RatioGI50 (MCF7 [4]) was over 1000, the RatioGI50 (HCT-15 [5]) was over 1000 and the GI50 at 72 h [6] was 4.25 µM. For the same molecule, the Activity (SW-620 [7]) was “Active”, the GI50 (A549) was over 5 µM and the Activity (Liver) was “Active”. For the same molecule, the Activity (HCT-15 [8]) was “inactive”, the GI50 [9] was over 10 µM and the GI50 (MDA-MB-231) was 0.549 µM. For the same molecule, the Activity (SW-620 [10]) was “inactive”, the GI50 (HeLa [11]) was over 5 µM and the Activity (HeLa [12]) was “Active”. It also gave a GI50 (HCT-15 [13]) of 0.042 µM, a GI50 at 72 h [14] of 3.51 µM and a GI50 (SW-620 [15]) of 0.027 µM. The GI50 (SR) was 0.016 µM, the GI50 (PC-3) was 0.003 µM and the Activity (HCT-15 [16]) was “Active”. For the same molecule, the Activity (HCT-15 [17]) was “Active”, the GI50 [18] was 3.36 µM and the GI50 [19] was 4.95 µM. For the same molecule, the “inhibition (INH)” value [20] was “Active”.

In the case of `CC[C@@]1(O)C(=O)OCc2c1cc1n(c2=O)Cc2cc3ccccc3nc2-1`, the Activity (HCT-15 [21]) was “Dose-dependent effect”.

For `COc1cccc2c1C(=O)c1c(O)c3c(c(O)c1C2=O)C[C@@](O)(C(=O)CO)C[C@@H]3O[C@H]1C[C@H](N)[C@H](O)[C@H](C)O1` [DOXORUBICIN], the GI50 (MCF7 [3]; MCF7, 72 h) was over 5 µM, the Activity (HCT-15 [21]) was “Dose-dependent effect” and the GI50 at 72 h [14] was over 5 µM. The “fold change (FC)” value (MCF-10A) was 50.

In the case of `COc1cc2c(c3oc(=O)c4c(c13)CCC4=O)[C@@H]1C=CO[C@@H]1O2` [AFLATOXIN], the GI50 (MCF7 [3]) was over 5 µM and the GI50 at 72 h [14] was over 5 µM.

For `COc1ccc(CCN(C)CCCC(C#N)(c2ccc(OC)c(OC)c2)C(C)C)cc1OC` (stereo not drawn), the Activity (HCT-15 [17]) was “Active”.

In the case of `CC(C)(O)CCc1ccc(O)c2c(=O)c3c(O)c4c(cc3oc12)O[C@H]1OCC[C@@]41O`, the Activity (MCF7 [22]) was “inactive” and the “growth inhibition (GI)” value (MCF7 [23]) was “inactive”.

In the case of `COc1cc([C@@H]2c3cc4c(cc3[C@@H](O[C@@H]3O[C@@H]5CO[C@@H](C)O[C@H]5[C@H](O)[C@H]3O)[C@H]3COC(=O)[C@H]23)OCO4)cc(OC)c1O` [ETOPOSIDE], the GI50 (MCF7 [3]; MCF7, 72 h) was over 5 µM, the GI50 at 72 h [14] was over 5 µM and the “fold change (FC)” value (MCF-10A) was 50.
